37 sequences from the array DNA melting data of Ke et al. (doi:10.1101/2024.01.08.574731) can be followed below.

A short description of data set [1]: melting temperature; fluorescence melt of hairpins on a sequencing array, two-state fit, raised by 9.35 °C to match UV melts. To be noted: sodium 0.088 M. The method in brief:
(§1)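 Bootstrapped two-state fits yielded melting temperature and folding enthalpy for library hairpins. Cy3 fluorescence, with annealed Cy3 and quencher oligos, was imaged on a sequenced MiSeq flow cell in 50 mM Na-HEPES pH 8.0, 25 mM NaCl in 2.5 °C steps up to 60 °C, and normalised to pre-quench Cy3 and to control constructs. Four replicates were combined by inverse variance, and fitted temperatures were raised by 9.35 °C to match UV melts.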

Data set [2] in a line: folding enthalpy; higher = less favourable; fluorescence melt of hairpins on a sequencing array, two-state fit. To be noted: sodium 0.088 M. Put shortly:
as §1

For GAGTTCGGAAACGAATTC ((.((((....)))).)), the Tm in data set [1] stood at 44 °C. For the same sequence, the folding enthalpy in data set [2] was -30.8 kcal/mol.
In the case of GAGTTCGGAAACGAGCTC (((.(((....))).))), in data set [1], the Tm came to 51.7 °C. For the same sequence, the folding enthalpy in data set [2] is -31.3 kcal/mol.
Take GAGTTCGGAAACGGATTC ((.(.((....)).).)): the Tm in data set [1] was 27.3 °C. In data set [2], the folding enthalpy was -17.4 kcal/mol.
Consider GAGTTGCGAAAGCATCTC (((.(((....))).))), for which, in data set [1], the Tm amounted to 50.1 °C. Further, the folding enthalpy in data set [2] is -28.6 kcal/mol.
As for GAGTTGGGAAACCGACTC ((((.((....)).)))), in data set [1], the Tm came out at 51.5 °C. For the same sequence, in data set [2], the folding enthalpy was -40.2 kcal/mol.
On the same counts, the results for GAGTTTGAAAAAACTC ((((((....)))))) are 50.8 °C and -32.2 kcal/mol.
In the case of GAGTTTGGAAACAAACCC (.(((((....))))).), the Tm in data set [1] is 37.3 °C. Moreover, the folding enthalpy in data set [2] is -18.5 kcal/mol.
The corresponding values for GAGTTTGGAAACAAACTC (((((((....))))))) are 58.3 °C and -43.1 kcal/mol.
The corresponding values for GATAACCGAAAGGTGATC (((.(((....))).))) are 47.8 °C and -27.9 kcal/mol.
The corresponding values for GATAACGAAAGTTAGATC ((((((....)))..))) are 35.3 °C and -16.8 kcal/mol.
For GATAACGAAAGTTATC ((((((....)))))), the Tm in data set [1] is 53.9 °C. Moreover, the folding enthalpy in data set [2] is -32.9 kcal/mol.
The corresponding values for GATAACGGAAACGTTATC (((((((....))))))) are 56.4 °C and -47.8 kcal/mol.
The corresponding values for GATAACGGAAACGTTGTC ((.((((....)))).)) are 45.8 °C and -28 kcal/mol.
As to GATAAGCGAAAGCTGATC (((.(((....))).))), in data set [1], the Tm turned out to be 47.5 °C. Further, the folding enthalpy in data set [2] is -26.3 kcal/mol.
GATAAGGGAAACCCTATC ((((.((....)).)))): in data set [1], the Tm stood at 30.6 °C. The folding enthalpy in data set [2] was -15.6 kcal/mol.
On the same counts, the results for GATAAGGGAAACCTTATC (((((((....))))))) are 49.7 °C and -44.2 kcal/mol.
With GATAAGGGAAACCTTGTC ((.((((....)))).)), in data set [1], the Tm worked out at 37.9 °C. Moreover, in data set [2], the folding enthalpy is -20.7 kcal/mol.
On the same counts, the results for GATAATGGAAACATTGTC ((.((((....)))).)) are 36.2 °C and -31.2 kcal/mol.
The corresponding values for GATACACGAAAGTGATC (((.(((....)))))) are 36.8 °C and -12.4 kcal/mol.
On the same counts, the results for GATACAGAAATGTATC ((((((....)))))) are 44.8 °C and -30.3 kcal/mol.
On to GATACCGAAAGGTGATC ((((((....))).))), for which, in data set [1], the Tm came to 38.1 °C. For the same sequence, the folding enthalpy in data set [2] is -15.7 kcal/mol.
For the sequence GATACCGGAAACGGTATC (((((((....))))))), the Tm in data set [1] is 65 °C. In addition, the folding enthalpy in data set [2] is -34.2 kcal/mol.
On the same counts, the results for GATACGAAAGTATC (((((....))))) are 56.6 °C and -32.2 kcal/mol.
For the sequence GATACGCGAAAGCGATC (((.(((....)))))), in data set [1], the Tm worked out at 37.7 °C. In data set [2], the folding enthalpy is -13.1 kcal/mol.
On the same counts, the results for GATAGACCGAAAGGTATC (((..(((....)))))) are 28.2 °C and -11.3 kcal/mol.
With GATAGACGAAAGTCCATC (((.(((....))).))), the Tm in data set [1] worked out at 35.1 °C. For the same sequence, in data set [2], the folding enthalpy is -13.3 kcal/mol.
On the same counts, the results for GATAGACGAAAGTCGATC (((.(((....))).))) are 51.2 °C and -25.9 kcal/mol.
On the same counts, the results for GATAGCGAAAGCTAATC ((((((....))).))) are 40.7 °C and -12.8 kcal/mol.
The corresponding values for GATAGCGAAAGCTCGATC ((((((....)))..))) are 24.8 °C and -10.1 kcal/mol.
In the case of GATAGCGAAAGCTGGATC ((((((....)))..))), in data set [1], the Tm came to 29.6 °C. In addition, the folding enthalpy in data set [2] is -12.9 kcal/mol.
On the same counts, the results for GATAGCGAAAGCTTGATC ((((((....)))..))) are 25.1 °C and -8.2 kcal/mol.
As for GATAGCGGAAACACTATC (((((.(....).))))), the Tm in data set [1] came out at 36.5 °C. For the same sequence, the folding enthalpy in data set [2] was -27.6 kcal/mol.
The corresponding values for GATAGCGGAAACGCTATC (((((((....))))))) are 65.7 °C and -34.4 kcal/mol.
On the same counts, the results for GATAGTGAAAACTATC ((((((....)))))) are 48.4 °C and -30.1 kcal/mol.
On the same counts, the results for GATAGTGGAAACGCTATC (((((.(....).))))) are 42.9 °C and -25.7 kcal/mol.
Consider GATATAACGAAAGTTATC (((..(((....)))))), for which the Tm in data set [1] amounted to 30.6 °C. Besides, the folding enthalpy in data set [2] is -15.6 kcal/mol.
The corresponding values for GATATACCGAAAGGTATC (((..(((....)))))) are 32.8 °C and -13.3 kcal/mol.
